Laboratory results as given in ChEMBL document CHEMBL4480450, “Cytotoxic Germacrane-Type Sesquiterpene Lactones from the Whole Plant of Carpesium lipskyi” (J Nat Prod, 2019).

Experiments:
A549 = assay: Cytotoxicity against human A549 cells after 72 hrs by CCK8 assay; format: functional, cell-based; conditions: A549, 72 h
Outline: (§1)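 Cells seeded in 96-well plates and left overnight at 37 °C in humidified 5% CO2. Serial dilutions of the compounds added, then 72 h further incubation. CCK-8 reagent added for the last 4 h and absorbance read at 450 nm.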

HL-60 = assay: Cytotoxicity against human HL60 cells after 72 hrs by CCK8 assay; format: functional, cell-based; conditions: HL-60, 72 h; outline: as §1

Structure (SMILES)	IC50 (A549) [µM]	IC50 (HL-60) [µM]
C=C1C(=O)O[C@H]2[C@H]1[C@H](OC(=O)/C(C)=C\C)C(=O)[C@H](C)CCC[C@](C)(O)[C@@H]2OC(=O)C(C)C	4.7	3
C=C1C(=O)O[C@H]2[C@H]1[C@H](OC(=O)C(C)C)C(=O)[C@H](C)CCC[C@](C)(O)[C@@H]2OC(=O)C(C)C	5.2	5
C=C1C(=O)O[C@@H]2[C@@H]1[C@H](O)[C@@H](OC(=O)C(C)C)[C@@H](C)CCC(=O)[C@](C)(O)[C@H]2OC(=O)C(C)C	4	5.9
C=C1C(=O)O[C@H]2[C@@H]1[C@@H](OC(=O)CC(C)C)[C@@]1(O)O[C@H](CC[C@H]1C)[C@](C)(O)[C@@H]2OC(=O)C(C)CC (stereo not given in full)	6.7	5.6
C=C1C(=O)O[C@H]2[C@@H]1[C@@H](OC(=O)CC(C)C)[C@@]1(O)O[C@H](CC[C@H]1C)[C@](C)(O)[C@@H]2OC(=O)C(C)C	10.3	6.2
C=C1C(=O)O[C@H]2[C@@H]1[C@H](OC(=O)CC(C)C)C(=O)[C@H](C)C[C@H]1O[C@@H]1[C@](C)(O)[C@@H]2OC(=O)C(C)C	> 10	2.8
C=C1C(=O)O[C@H]2[C@H]1[C@@H](O)[C@H](OC(=O)CC(C)C)[C@H](C)CCC(=O)[C@](C)(O)[C@@H]2OC(=O)C(C)C (relative stereo)	6.2	5.5
COc1cccc2c1C(=O)c1c(O)c3c(c(O)c1C2=O)C[C@@](O)(C(=O)CO)C[C@@H]3O[C@H]1C[C@H](N)[C@H](O)[C@H](C)O1 [DOXORUBICIN]	0.4	
